Legend:
Assay type in all cases: functional
Rattus norvegicus [1] = experiment: The compound was tested for Granuloma generation on CMC-LPS air-pouch model at 3 mg/kg by oral administration
Procedure, shortened: (§1)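 Rat CMC-LPS air pouch (air, 2% CMC-Na, then LPS 5 ng). Oral dosing in 0.5% methyl cellulose 2 h before LPS. Granuloma wet weight determined 5 days after LPS; % inhibition versus control, with an LPS-free group included.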

Rattus norvegicus [2] = experiment: Inhibitory activity against PGE-2 on CMC-LPS air-pouch model at 3 mg/kg by oral administration
Procedure, shortened: (§2)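 Rat CMC-LPS air pouch (air, 2% CMC-Na, then LPS 5 ng). Oral dosing in 0.5% methyl cellulose 2 h before LPS. PGE2 in the exudate supernatant collected 4 h after LPS, measured by radioimmunoassay.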

Rattus norvegicus [3] = experiment: Inhibitory activity against Granuloma on CMC-LPS air-pouch model at 3 mg/kg by oral administration; procedure, shortened: as §1
Rattus norvegicus [4] = experiment: Inhibitory activity against IL-1 on CMC-LPS air-pouch model at 3 mg/kg by oral administration
Procedure, shortened: (§3)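 Rat CMC-LPS air pouch: air s.c., 2% CMC-Na 24 h later, LPS 5 ng 24 h after that. Compound given orally in 0.5% methyl cellulose 2 h before LPS. Exudate collected at 4 h; IL-1 (extra- plus intracellular) read by LAF assay against a recombinant human IL-1α curve.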

Rattus norvegicus [5] = experiment: % inhibition against arthritis on adjuvant-untreated paw in rats at 1 mg/kg by oral administration
Procedure, shortened: (§4)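 Adjuvant arthritis in rats; drug given orally once daily from the first day of adjuvant treatment. Swelling of the adjuvant-untreated paw measured by plethysmometer on day 15 after adjuvant; % inhibition versus control. Mean ± SEM of 6–10 animals; significance versus control.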

Rattus norvegicus [6] = experiment: The compound was tested for IL-1 generation on CMC-LPS air-pouch model at 3 mg/kg by oral administration
Procedure, shortened: (§5)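 Rats got 10 mL subcutaneous dorsal air, then 6 mL sterile 2% (w/v) CMC-Na in saline into the pouch 24 h later, then 5 ng LPS in 0.5 mL saline 24 h after that. Compound given orally as a suspension in 0.5% methyl cellulose 2 h before LPS. Exudate collected 4 h after LPS. Extra- plus intracellular IL-1 measured by LAF assay against a human recombinant IL-1α curve. Percent inhibition versus control; five rats per group.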

Rattus norvegicus [7] = experiment: Inhibitory activity against IL-1 on CMC-LPS air-pouch model at 10 mg/kg by oral administration; procedure, shortened: as §3
Rattus norvegicus [8] = experiment: The compound was tested for IL-1 generation on CMC-LPS air-pouch model at 2.5 mg/kg by oral administration; procedure, shortened: as §5
Rattus norvegicus [9] = experiment: Inhibitory activity against PGE-2 on CMC-LPS air-pouch model at 10 mg/kg by oral administration; procedure, shortened: as §2
Rattus norvegicus [10] = experiment: Inhibitory activity against PGE-2 on CMC-LPS air-pouch model at 2.5 mg/kg by oral administration; procedure, shortened: as §2
Rattus norvegicus [11] = experiment: Inhibitory activity against Granuloma on CMC-LPS air-pouch model at 10 mg/kg by oral administration; procedure, shortened: as §1
Rattus norvegicus [12] = experiment: Inhibitory activity against IL-1 on CMC-LPS air-pouch model at 2.5 mg/kg by oral administration; procedure, shortened: as §3
Rattus norvegicus [13] = experiment: Inhibitory activity against Granuloma on CMC-LPS air-pouch model at 2.5 mg/kg by oral administration; procedure, shortened: as §1
Rattus norvegicus [14] = experiment: % inhibition against arthritis on adjuvant-untreated paw in rats at 5 mg/kg by oral administration; procedure, shortened: as §4

Compound: COc1ccc2c(c1)c(CC(=O)O)c(C)n2C(=O)c1ccc(Cl)cc1 [INDOMETHACIN]
- Wet weight (Rattus norvegicus [1]): 2.08 g
- inhibition in vivo at 3 mg/kg (Rattus norvegicus [2]): 97%
- inhibition in vivo at 3 mg/kg (Rattus norvegicus [3]): < 25%
- inhibition in vivo at 3 mg/kg (Rattus norvegicus [4]): < 25%
- inhibition in vivo at 1 mg/kg (Rattus norvegicus [5]): 47.8%
- IL-1 level (Rattus norvegicus [6]): 995 units/mL

Compound: C[C@]12C=CC(=O)C=C1CC[C@@H]1[C@@H]2[C@@H](O)C[C@@]2(C)[C@H]1CC[C@]2(O)C(=O)CO [PREDNISOLONE]
- inhibition in vivo at 10 mg/kg (Rattus norvegicus [7]): 64%
- IL-1 level (Rattus norvegicus [8]): 596 units/mL
- inhibition in vivo at 10 mg/kg (Rattus norvegicus [9]): 86%
- inhibition in vivo at 2.5 mg/kg (Rattus norvegicus [10]): 69%
- inhibition in vivo at 10 mg/kg (Rattus norvegicus [11]): 88%
- inhibition in vivo at 2.5 mg/kg (Rattus norvegicus [12]): 34%
- inhibition in vivo at 2.5 mg/kg (Rattus norvegicus [13]): 48%
- inhibition in vivo at 5 mg/kg (Rattus norvegicus [14]): 44.4%
